In ChEMBL document CHEMBL1121573, “2-(Aminomethyl)phenols, a new class of saluretic agents. 1. Effects of nuclear substitution” (J Med Chem, 1980):

What was measured:
Rattus norvegicus [1] = experiment: Compound administered orally at a dose of 1 mg/kg was evaluated for salidiuretic activity measured as sodium ion excretion in Rat; details: in vivo, po
Rattus norvegicus [2] = experiment: Oral diuretic activity was evaluated by measuring Na+ excretion in Rat at 9 mg/kg […] ( 0 - 5 hr); format: ADME, organism-based, Urine; parameters: dose 9 mg/kg
Summary of the method: (§1)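 Female Charles-River rats (150–170 g) were kept overnight on a sugar diet with water ad libitum. Compound was dissolved in DMF, then diluted with water containing Tween 80 (3 drops/100 mL) to a final 4% DMF, and given po in 5.0 mL. Rats were housed three per metabolism cage. Urine from 0–5 h was analysed for Na+, K+ and Cl−, with concurrent placebo controls. Values are mequiv × 100 per cage, geometric mean of three cages per dose.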

Rattus norvegicus [3] = experiment: Maximum fall in mean arterial blood pressure was measured in SH rats when compound was administered at 40 mg/kg perorally; format: functional; details: route oral
Rattus norvegicus [4] = species: Rattus norvegicus; experiment: Time taken for the decrease in arterial pressure was measured; format: functional, Artery
Rattus norvegicus [5] = experiment: Oral diuretic activity was evaluated by measuring Cl- excretion in Rat at 27 mg/kg after […] ( 0 - 5 hr); format: ADME, organism-based, Urine; parameters: dose 27 mg/kg, route intraperitoneal; details: in vivo
Rattus norvegicus [6] = experiment: Oral diuretic activity was evaluated by measuring K+ excretion in Rat at 3 mg/kg […] ( 0 - 5 hr); format: ADME, organism-based, Urine; parameters: dose 3 mg/kg
Summary of the method: (§2)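 Female Charles-River rats (150–170 g) were kept overnight on a sugar diet with water ad libitum. Test substance was dissolved in DMF and diluted with water containing Tween 80 to a final 4% DMF vehicle, then given po in 5.0 mL. Rats were housed three per metabolism cage, and 0–5 h urine was assayed for Na⁺, K⁺ and Cl⁻ alongside concurrent placebo groups. Values are mequiv × 100 per cage, geometric means of three cages per dose.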

Rattus norvegicus [7] = experiment: Maximum fall in mean arterial blood pressure was measured in SH rats when compound was administered at 20 mg/kg perorally; format: functional; details: route oral
Rattus norvegicus [8] = experiment: Oral diuretic activity was evaluated by measuring K+ excretion in Rat at 9 mg/kg after […] ( 0 - 5 hr); format: ADME, organism-based, Urine; parameters: dose 9 mg/kg; details: in vivo
Summary of the method: as §2

Rattus norvegicus [9] = experiment: Oral diuretic activity was evaluated by measuring Cl- excretion in Rat at 81 mg/kg after po administration ( 0 - 5 hr); details: in vivo
Canis familiaris [10] = experiment: Oral diuretic activity was evaluated by measuring K+ excretion in dog at 1 mg/kg after […] ( 0 - 6 hr); format: ADME, organism-based, Canis lupus familiaris, Urine; parameters: dose 1 mg/kg; details: in vivo
Summary of the method: (§3)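 Spontaneous urine was pooled with bladder urine collected by catheterization at 6 h. Volume was measured and Na+, K+ and Cl− were determined by standard methods. Values are geometric means.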

Rattus norvegicus [11] = experiment: Oral diuretic activity was evaluated by measuring K+ excretion in Rat at 81 mg/kg […] ( 0 - 5 hr); format: ADME, organism-based, Urine; parameters: dose 81 mg/kg
Summary of the method: as §2

Canis familiaris [12] = experiment: Oral diuretic activity was evaluated by measuring K+ excretion in dog at 5 mg/kg after ip administration ( 0 - 6 hr); format: ADME, organism-based, Canis lupus familiaris, Urine; parameters: dose 5 mg/kg, route intraperitoneal; details: in vivo
Summary of the method: as §3

Rattus norvegicus [13] = experiment: Evaluated for salidiuretic activity measured as sodium ion excretion in Rat, administered orally at a dose of 50 mg/kg; format: functional, Urine; parameters: unit not given beside the values; details: route oral
Summary of the method: (§4)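 Female Charles-River rats (150–170 g), overnight on sugar diet with water ad libitum. Compound dissolved in DMF, diluted with water containing Tween 80 (final 4% DMF), given po in 5.0 mL; concurrent vehicle placebo. Three rats per metabolism cage; 0–5 h urine analysed for Na+, K+, Cl-. Values: mequiv × 100 per cage, geometric means of three cages per dose; scored 0–6 by Na+.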

Canis familiaris [14] = experiment: Oral diuretic activity was evaluated by measuring K+ excretion in dog at 2 mg/kg after ip administration ( 0 - 6 hr); format: ADME, organism-based, Canis lupus familiaris, Urine; parameters: route intraperitoneal, dose 2 mg/kg; details: in vivo
Summary of the method: as §3

Canis familiaris [15] = experiment: Oral diuretic activity was evaluated by measuring Cl- excretion in dog at 1 mg/kg after […] ( 0 - 6 hr); format: ADME, organism-based, Canis lupus familiaris, Urine; parameters: dose 1 mg/kg, route intraperitoneal; details: in vivo
Rattus norvegicus [16] = experiment: Oral diuretic activity was evaluated by measuring Na+ excretion in Rat at 3 mg/kg […] ( 0 - 5 hr); format: ADME, organism-based, Urine; parameters: dose 3 mg/kg
Summary of the method: as §1

Rattus norvegicus [17] = experiment: Oral diuretic activity was evaluated by measuring Na+ excretion in Rat at 27 mg/kg […] ( 0 - 5 hr); format: ADME, organism-based, Urine; parameters: dose 27 mg/kg
Summary of the method: as §1

Canis familiaris [18] = experiment: Oral diuretic activity was evaluated by measuring Cl- excretion in dog at 2 mg/kg after […] ( 0 - 6 hr); format: ADME, organism-based, Canis lupus familiaris, Urine; parameters: dose 2 mg/kg, route intraperitoneal; details: in vivo
[19] = Compound administered orally at a dose of 5 mg/kg was evaluated for salidiuretic activity measured as sodium ion excretion in Rat; format: organism-based; parameters: dose 5 mg/kg; details: Urine
Summary of the method: as §4

Rattus norvegicus [20] = experiment: Oral diuretic activity was evaluated by measuring Cl- excretion in Rat at 9 mg/kg […] ( 0 - 5 hr); format: ADME, organism-based, Urine; parameters: dose 9 mg/kg; details: in vivo
Summary of the method: as §2

Canis familiaris [21] = experiment: Oral diuretic activity was evaluated by measuring Na+ excretion in dog at 2 mg/kg after […] ( 0 - 6 hr); format: ADME, organism-based, Canis lupus familiaris, Urine; parameters: dose 2 mg/kg; details: in vivo
Summary of the method: (§5)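 Dogs; spontaneous urine was pooled with bladder urine drained by catheter at the end of 6 h. Urine volume was measured, and aliquots were assayed for Na+, K+ and Cl− by standard methods. Values are geometric means, expressed as mequiv over 0–6 h.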

Canis familiaris [22] = experiment: Compound administered intravenously at a dose of 5 mg/kg was evaluated for salidiuretic activity measured as sodium ion excretion in Dog; format: ADME, organism-based, Canis lupus familiaris, Urine; parameters: dose 5 mg/kg, route intravenous; details: in vivo, iv
Summary of the method: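 Conditioned female mongrel dogs, postabsorptive, water-loaded (500 mL po) 1 h before sodium pentobarbital anesthesia (30 mg/kg iv). Bladder catheter; creatinine 4 g sc; phosphate–mannitol buffer pH 7.4 infused (3.0 mL/min) throughout. […] Urine Na+ measured; response scored 0–6.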

Canis familiaris [23] = experiment: Oral diuretic activity was evaluated by measuring Na+ excretion in dog at 5 mg/kg after […] ( 0 - 6 hr); format: ADME, organism-based, Canis lupus familiaris, Urine; parameters: dose 5 mg/kg; details: in vivo
Summary of the method: as §5

[24] = Evaluated for salidiuretic activity measured as sodium ion excretion in Rat, administered orally at a dose of 16.5 mg/kg; format: organism-based; parameters: dose 16.5 mg/kg; details: Urine
Summary of the method: as §4

Canis familiaris [25] = experiment: Oral diuretic activity was evaluated by measuring Na+ excretion in dog at 1 mg/kg after ip administration ( 0 - 6 hr); format: ADME, organism-based, Canis lupus familiaris, Urine; parameters: dose 1 mg/kg, route intraperitoneal; details: in vivo
Summary of the method: as §3

Canis familiaris [26] = experiment: Oral diuretic activity was evaluated by measuring Cl- excretion in dog at 5 mg/kg after […] ( 0 - 6 hr); format: ADME, organism-based, Canis lupus familiaris, Urine; parameters: dose 5 mg/kg, route intraperitoneal; details: in vivo
Rattus norvegicus [27] = experiment: Oral diuretic activity was evaluated by measuring Cl- excretion in Rat at 3 mg/kg after […] ( 0 - 5 hr); format: ADME, organism-based, Urine; parameters: dose 3 mg/kg, route intraperitoneal; details: in vivo
Rattus norvegicus [28] = experiment: Oral diuretic activity was evaluated by measuring K+ excretion in Rat at 27 mg/kg after po administration ( 0 - 5 hr); details: in vivo

Compound: CC(C)(C)c1cc(Cl)c(O)c(CN)c1.Cl
- Diuretic activity (Rattus norvegicus [1]): 2.1
- Diuretic activity (Rattus norvegicus [2]): 2.68
- MAP (Rattus norvegicus [3]): 35 mmHg
- Duration (Rattus norvegicus [4]): 24 h
- Diuretic activity (Rattus norvegicus [5]): 4.31
- Diuretic activity (Rattus norvegicus [6]): 0.52
- MAP (Rattus norvegicus [7]): 9 mmHg
- Diuretic activity (Rattus norvegicus [8]): 0.71
- Diuretic activity (Rattus norvegicus [9]): 4.87
- Diuretic activity (Canis familiaris [10]): 6.5
- Diuretic activity (Rattus norvegicus [11]): 0.9
- Diuretic activity (Canis familiaris [12]): 10.38
- Diuretic activity (Rattus norvegicus [13]): 3.9
- Diuretic activity (Canis familiaris [14]): 9.13
- Diuretic activity (Canis familiaris [15]): 38.25
- Diuretic activity (Rattus norvegicus [16]): 1.75
- Diuretic activity (Rattus norvegicus [17]): 3.16
- Diuretic activity (Canis familiaris [18]): 51.63
- Diuretic activity [19]: 3.6
- Diuretic activity (Rattus norvegicus [20]): 3.7
- Diuretic activity (Canis familiaris [21]): 40.38
- Diuretic activity (Canis familiaris [22]): > 900
- Diuretic activity (Canis familiaris [23]): 43.13
- Diuretic activity [24]: 4.2
- Diuretic activity (Canis familiaris [25]): 28.38
- Diuretic activity (Canis familiaris [26]): 54.25
- Diuretic activity (Rattus norvegicus [27]): 2.4
- Diuretic activity (Rattus norvegicus [28]): 0.94
